Data set [1] in a line: Retardation factor of the compound using C6H6-MeOH-AcOH at ratio of 45:30:1 as solvent system by thin layer chromatography. The data set is classed as physicochemical.
Data set [2] is described as follows: Retardation factor of the compound using C6H6-MeOH-AcOH at ratio of 9:6:1 as solvent system by thin layer chromatography. In kind it is physicochemical.
Data set [3] is described as follows: Retardation factor of the compound using C6H6-MeOH-AcOH at ratio of 9:3:1 as solvent system by thin layer chromatography. The data set is classed as physicochemical.
Data set [4] is described as follows: Retardation factor of the compound using CHCl3-MeOH at ratio of 1:1 as solvent system by thin layer chromatography. The data set is classed as physicochemical.
Data set [5] is described as follows: Retardation factor of the compound using CHCl3-MeOH at ratio of 3:1 as solvent system by thin layer chromatography. In kind it is physicochemical.
Data set [6] in a line: Retardation factor of the compound using CHCl3-MeOH at ratio of 6:1 as solvent system by thin layer chromatography. The data set is classed as physicochemical.
For data set [7], the system named is L1210. In words: Antitumor activity against mouse L1210 cells xenografted in mouse assessed as increase in median host lifespan at 160 mg/kg, ip administered q3d on days 1, 4 and 7. The data set is classed as functional. The settings on record: route intraperitoneal. Put shortly: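 Mice implanted ip with 10^5 L1210 leukemia cells. Drug was dissolved in 0.005 M sodium phosphate buffer, pH 7.4, freshly prepared before use, and injected ip on days 1, 4 and 7 after implantation. The dose range tested was 20–160 mg/kg. Five mice per group, 15 controls. Read-out is the percent increase in median life span versus untreated mice.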

For a further data set, the system named is Mus musculus. In words: Toxicity in mouse xenografted with mouse L1210 cells assessed as body weight loss at 80 to 160 mg/kg, ip administered q3d on days 1,4 and 7. As to conditions: in vivo. Also noted: dose 80-160 mg/kg, route intraperitoneal. In kind it is organism-based. The gist of the method:
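Mice were implanted ip with 10^5 L1210 cells and dosed ip on days 1, 4 and 7 after implantation. Soluble compounds were dissolved in freshly prepared 0.005 M sodium phosphate, pH 7.4; an insoluble one was suspended in 10% Tween 80. Groups had five mice, with 15 untreated controls, and body weight loss was scored as toxicity.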

The test system of the next data set is CCRF-CEM. The data set is described as follows: Growth inhibition of human CCRF-CEM cells. In kind it is functional. As to conditions: read-out: ID50 (the source's name). Put shortly: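 Human lymphoblastic leukaemia CCRF-CEM cells were grown in culture with the compound, and the concentration giving 50% growth inhibition (ID50) was reported in µg/mL.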

In data set [8] the test system is L1210. In words: Anticancer activity against mouse L1210 cells xenografted in mouse assessed as increase in median host survival at 120 mg/kg, ip administered q3d on days 1, 4, 7. The data set is classed as functional. As to conditions: route intraperitoneal.
Data set [9] deals with L1210. In words: Antitumor activity against mouse L1210 cells xenografted in mouse assessed as increase in median host lifespan at 15 mg/kg, ip administered q3d on days 1, 4 and 7. In kind it is functional. As to conditions: route intraperitoneal. Put shortly: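 L1210 murine leukemia, 10^5 cells implanted ip; drug given ip on days 1, 4 and 7 after implantation, as disodium salt in aqueous solution. Five mice per treated group, 15 untreated controls. Read-out is the percent increase in median survival time over untreated mice.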

Converted amounts (≈) assume the structure as drawn.

Turning to `CCOC(=O)CC[C@H](NC(=O)CC[C@H](NC(=O)c1ccc(N(C)Cc2cnc3nc(N)nc(N)c3n2)cc1)C(=O)O)C(=O)OCC` [listing 1 of 2 here], the Rf in data set [1] is reported as 0.44; in data set [2], 0.35; in data set [3] it was 0.2; in [4], 0.23; in [5] it was 0.02; in data set [6] it was 0.01. Further, the Activity with L1210 [7] was 40%; with Mus musculus, “Toxic”. The IC50 in the data set with CCRF-CEM came out at 0.88 µg/mL (≈ 1.38 µM).
As to `CCOC(=O)CC[C@H](NC(=O)[C@H](CCC(=O)O)NC(=O)c1ccc(N(C)Cc2cnc3nc(N)nc(N)c3n2)cc1)C(=O)OCC`, the Rf in data set [1] is on record as 0.58; in data set [2], 0.46; in data set [3], 0.31; in [4] it was 0.28; in [5], 0.1; in data set [6], 0.04. Also, the Activity in the data set on L1210 [7] is recorded as 10%; in the data set on Mus musculus, “Toxic”. Moreover, the IC50 with CCRF-CEM was above 10 µg/mL.
Consider `CCOC(=O)CC[C@H](NC(=O)CC[C@H](NC(=O)c1ccc(N(C)Cc2cnc3nc(N)nc(N)c3n2)cc1)C(=O)N[C@@H](CCC(=O)OCC)C(=O)OCC)C(=O)OCC`, for which the Rf in [4] came to 0.82; in [5], 0.78; in [6], 0.46. Further, the IC50 in the data set with CCRF-CEM came out at 3.8 µg/mL (≈ 4.61 µM).
On the same counts, the results for `CCOC(=O)CC[C@H](NC(=O)CC[C@@H](NC(=O)c1ccc(N(C)Cc2cnc3nc(N)nc(N)c3n2)cc1)C(=O)N[C@@H](CCC(=O)OCC)C(=O)OCC)C(=O)OCC` are 0.82, 0.77, 0.43 and 9 µg/mL (≈ 10.9 µM).
As for `CCOC(=O)CC[C@H](NC(=O)CC[C@H](NC(=O)c1ccc(N(C)Cc2cnc3nc(N)nc(N)c3n2)cc1)C(=O)OCC)C(=O)OCC`, the Rf is given as 0.79 in data set [4], 0.76 in data set [5] and 0.44 in data set [6]. In addition, the IC50 in the data set on CCRF-CEM amounted to 1.8 µg/mL (≈ 2.7 µM).
Taken in the same sequence, the figures for `CCOC(=O)CC[C@H](NC(=O)c1ccc(N(C)Cc2cnc3nc(N)nc(N)c3n2)cc1)C(=O)N[C@@H](CCC(=O)OCC)C(=O)OCC` were 0.79, 0.73, 0.4 and 0.85 µg/mL (≈ 1.27 µM).
In the case of `CCOC(=O)CC[C@H](NC(=O)CC[C@H](NC(=O)c1ccc(N(C)Cc2cnc3nc(N)nc(N)c3n2)cc1)C(=O)O)C(=O)OCC` [listing 2 of 2 here], in the data set on L1210 [8], the survival at 120 mg/kg was 77%.
As for `CCOC(=O)CCC(NC(=O)CCC(NC(=O)c1ccc(N(C)Cc2cnc3nc(N)nc(N)c3n2)cc1)C(=O)NC(CCC(=O)OCC)C(=O)OCC)C(=O)OCC` (mixture of isomers), the Rf is recorded as 0.82 in data set [1]; 0.68 in [2]; 0.47 in [3]; 0.82 in data set [4]; 0.77 in data set [5]; 0.4 in [6].
On to `CN(Cc1cnc2nc(N)nc(N)c2n1)c1ccc(C(=O)N[C@@H](CCC(=O)[O-])C(=O)[O-])cc1.[Na+].[Na+]` [METHOTREXATE SODIUM], for which, in the data set on L1210 [9], the Activity stood at 60%.
As to `CN(Cc1cnc2nc(N)nc(N)c2n1)c1ccc(C(=O)N[C@@H](CCC(=O)O)C(=O)O)cc1` [METHOTREXATE], the IC50 in the data set with CCRF-CEM turned out to be 0.003 µg/mL (≈ 0.0066 µM).
